Test system: HeLa
Experiment: Antiproliferative activity against human HeLa cells assessed as inhibition of cell growth incubated for 24 hrs by MTT assay
Type: functional, cell-based
Summary of the method: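 Cells kept in DMEM with 10% FBS and 1% antibiotic-antimycotic at 37 °C and 5% CO2. Seeded at 8 × 10^3 cells per 100 μL and left 24 h, then exposed 24 h to 5, 10, 20, 50 or 100 μM. MTT at 0.5 mg/mL in HBSS was added for 2–4 h at 37 °C in the dark. Formazan was dissolved in DMSO, A570 was read, and IC50 was derived.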

IC50: > 100 µM
SMILES: C[C@@H](C[C@@H](O)[C@H](O)C(C)(C)O)[C@@H]1CC[C@]2(C)C3=CC[C@H]4C(C)(C)[C@H](O)CC[C@]4(C)[C@H]3CC[C@@]12C

— ChEMBL document CHEMBL6083205, “A comprehensive apoptotic assessment of niloticin in cervical cancer cells: a tirucallane-type triterpenoid from Aphanamixis polystachya (Wall.) Parker” (RSC Med Chem, 2024)
